Bioassay records: PubChem BioAssay, The Scripps Research Institute Molecular Screening Center
TAAR1 antagonist – antagonists of human TAAR1; CHO RD-HGA16 TAAR1, Fluo-8 calcium fluorescence, antagonist; inhibition, % at 3 µM; 360,000 compounds, 1.5% hits; Q96RJ0;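 active = inhibition above a per-plate cutoff, the mean inhibition of test compounds on that plate plus 3 SD, cut at about 49% in these data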
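System: RD-HGA16 CHO cells with stable hTAAR1 and Gα16 | Probe or stimulus: EC80 β-phenethylamine stimulus | Dosing: 3 µM, single point | Times: Dye loading 75 min at 37 °C, then 30 min room temperature | Measured by: Fluo-8 calcium-sensitive fluorescence | Read-out basis: % inhibition of agonist calcium response | Replicates: n of 1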
CHO parental Ca – signal in parental CHO cells, OX1R antagonist counter-screen; 330,000 compounds, 0.63% hits; parental CHO-K1, ATP-induced calcium, Fluo-8 fluorescence; inhibition, % at 5.6 µM;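 active = inhibition above that plate's mean sample inhibition plus 3 SD, cut at about 26% in these data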
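Material – parental CHO cells · Reagent – ATP stimulus · Compound – single nominal dose of 5.6 µM per compound · Detection – Fluo-8 fluorescence · Read-out basis – percent inhibition of calcium signal · Controls – ATP-challenged DMSO wells low, unchallenged DMSO wells high · Repeats – no replicates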
OX1R antag-1 – human HCRTR1 antagonism. O43613. CHO/OX1R cells, Fluo-8 calcium fluorescence, orexin A. inhibition, % at 5 µM. 330,000 compounds, 0.43% hits;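 active = inhibition above its plate's threshold, mean inhibition of all tested compounds on the plate plus 3 SD, cut at about 37% in these data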
Target sequence (O43613 whole entry, looked up): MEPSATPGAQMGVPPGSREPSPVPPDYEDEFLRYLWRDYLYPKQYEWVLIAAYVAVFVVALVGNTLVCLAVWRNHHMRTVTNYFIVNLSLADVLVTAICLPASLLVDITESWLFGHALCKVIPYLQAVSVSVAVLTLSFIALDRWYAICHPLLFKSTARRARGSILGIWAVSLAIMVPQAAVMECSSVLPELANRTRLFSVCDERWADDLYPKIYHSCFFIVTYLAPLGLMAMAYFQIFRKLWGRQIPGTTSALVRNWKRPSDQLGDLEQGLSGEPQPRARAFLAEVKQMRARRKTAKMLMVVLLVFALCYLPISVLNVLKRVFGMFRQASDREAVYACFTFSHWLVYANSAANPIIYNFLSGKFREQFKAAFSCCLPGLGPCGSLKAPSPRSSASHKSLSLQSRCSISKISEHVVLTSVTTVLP
TAAR1 agonist – human TAAR1 agonism; Q96RJ0; CHO RD-HGA16 TAAR1, Fluo-8 calcium fluorescence; vehicle wells 0%, saturating PEA agonist 100%; activation, % at 3 µM; 360,000 compounds, 0.99% hits; AID 624467;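 active = activation above the mean activation of all test compounds in the run plus 3 SD, cut at about 38% in these data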
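System: CHO-derived RD-HGA16 cells with stable Gα16 and human TAAR1 / Times: 17-24 h plating, Fluo-8 75 min 37 °C, 30 min RT / Technique: calcium-sensitive Fluo-8 signal, excitation 470-495, emission 515-575 nm / Measure: % activation relative to PEA EC100 response / Benchmarks: DMSO and PEA EC100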
OX1R antag-2 – antagonists of human orexin 1 receptor (OX1R); AID 485270; inhibition, % at 6.6 µM; OX1R-expressing cells, FRET antagonist read-out; 330,000 compounds, 1.8% hits; O43613; in the data active = inhibition mostly above about 38%, no sharp cut-off; inactive = mostly below about 40%
GPR7 antag – blocks human GPR7 receptor signaling. P48145. GPR7-expressing cells, fluorescence antagonist assay. inhibition, % at 4.4 µM. 290,000 compounds, 1.1% hits. AID 1861; in the data active = inhibition above about 16%, passing the limit was not always enough;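 note: cells stimulated with the agonist NPW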
Numbers stand for hits; 0 = inactive; - = no result shown. Rows were chosen to be rich in hits. Some 4.5% of all compounds tested hit in one or more screens of this group.

SMILES	TAAR1 antagonist	CHO parental Ca	OX1R antag-1	TAAR1 agonist	OX1R antag-2	GPR7 antag
CCOCCC(=O)Nc1ccc2c(c1)c(=O)n(C)n2CC=C(C)C	0	-	-	0	-	-
CN1c2ccccc2C(C)(C)C12C=Cc1cc(O)ccc1O2 (centres undefined)	0	56	0	0	0	0
O=C(Cc1nnc(NC(=O)Nc2ccccc2F)s1)NCc1ccccc1	0	0	0	0	0	0
Cn1cc(C(=O)N2CCc3ccccc32)cn1	0	0	0	0	0	0
Cc1cc(CN(C)C(=O)c2cc(COc3ccc4ncccc4c3)on2)on1	0	29	0	0	0	0
O=C(O)c1ccc(N/N=C/c2cc(Br)cs2)cc1	0	0	0	38	0	0
O=C(Nc1ccc(Cl)c(Cl)c1)OCc1cccnc1	0	76.5	0	0	74.5	0
Cc1cc(C)n2c(Nc3c(C)cccc3C)c(-c3cccnc3)nc2n1	0	-	-	0	-	-
O=C1OC(Nc2cc(Br)cc3cccnc23)c2ccccc21 (centres undefined)	0	0	0	0	61.9	0
COC(=O)CN1C(=S)N(c2ccc(OC)cc2)C(=O)/C1=C/c1ccc(N2CCOCC2)cc1	0	0	0	0	0	0
COc1ccc(CN2CCNC(=O)C2CC(=O)N2CCc3ccccc3C2)c(OC)c1 (centres undefined)	0	0	0	0	0	0
CCCCN1C(=O)CCC(C(=O)O)C1c1ccc([N+](=O)[O-])cc1 (centres undefined)	0	0	0	0	0	0
CCOC(=O)NNc1ccc2nonc2c1[N+](=O)[O-]	-	0	0	-	35	0
COc1ccc(NS(=O)(=O)c2cc(NC(=O)c3cncc(Br)c3)ccc2OC)cc1	50.0	0	0	0	0	-
O=[N+]([O-])c1ccc(-c2cnc(SCc3ccccc3Cl)[nH]2)cc1	52	0	0	0	0	0
Cc1ccc(C)c(N2CCN(C(=O)C3CCN(S(=O)(=O)c4cccc5nsnc45)CC3)CC2)c1	54	0	0	0	0	0
Cc1ccc(-c2csc(=Nc3cccnc3)n2CCCN2CCCC2=O)cc1C	0	0	0	0	64.3	0
CC(C)CC1NC(=O)c2cc(Cl)ccc2-n2c1nc1ccc(F)cc1c2=O (centres undefined)	0	0	0	0	0	-
Cn1c(-c2ccc3c(c2)OCO3)cnc1NCc1ccccc1	0	0	0	0	0	0
C[C@@H]1ON(C)[C@H]2C[C@H]3c4[nH]c5ccccc5c4CCN3C[C@@H]12	0	-	-	0	-	-
CN(C)Cc1c(O)ccc2c(-c3ccccc3)cc(=O)oc12	0	0	0	0	0	0
C=CCN1C(=O)CSc2ccc(C(=O)NCc3ccco3)cc21	0	0	0	0	0	0
OC(CNC1CCCc2ccccc21)COc1c(Cl)cccc1Cl (centres undefined)	0	0	0	69.0	0	0
Brc1ccc(N/N=C(/N=Nc2nn[nH]n2)c2ccccc2)cc1	0	0	0	0	47	0
COc1ccc(CC(=O)Nc2cccc(S(=O)(=O)N3CCCCCC3)c2)cc1OC	0	48.8	0	0	0	0
SMILES	TAAR1 antagonist	CHO parental Ca	OX1R antag-1	TAAR1 agonist	OX1R antag-2	GPR7 antag
CC(=O)c1ccc(OC(C)C)c(CSC(=N)N)c1	0	0	0	0	0	0
N#C/C(=C\c1ccc(Cl)c([N+](=O)[O-])c1)c1ccccn1	0	0	0	0	71	0
Cc1ccc(Nc2ccc(NCc3ccccc3)nn2)cc1C	0	0	0	0	0	0
CCCNCc1cc(Br)ccc1OCC(=O)NCCc1ccccc1	0	0	0	0	0	0
CN(C)Cc1c(C(C)(C)O)[nH]c2ccccc12	0	-	-	0	-	-
Cc1cccc(-c2noc(CN(C(=O)CCc3ccccc3)C(C)C)n2)c1	0	42.4	0	0	0	0
CCC(=O)OCC(=O)Nc1ccc(OC)cc1[N+](=O)[O-]	0	0	0	0	49.5	0
Clc1ccc(CCNc2ncnc3c2nnn3Cc2ccccc2)cc1	0	0	0	38	0	0
COc1cc(NC(=O)COc2ccccc2[N+](=O)[O-])ccc1NC(=O)c1cccs1	0	-	-	0	-	0
